Measured values as given in ChEMBL document CHEMBL4689842, “EUbOPEN Chemogenomics Library wave 1” (2021).

Tested on: HEK-293T
Experiment: Multiplex assay against HEK293T;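 as to Population Tubulin-Different-Phenotype (%): share of the cells with healthy nuclei that show this phenotype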
Format: toxicity, cell-based
Settings: human
Method in brief: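 Per cents of healthy-nucleus cells form the tubulin, mitochondrial-mass and membrane-permeability phenotype values. Live cells were stained at seeding with Hoechst33342, BioTracker Green Microtubule Cytoskeleton Dye, MitoTracker Red and Annexin V Alexa Fluor 680. After compound addition they were imaged on a CQ1 microscope at 37°C and 5% CO2, and CellPathfinder machine-learning gating split them into Hoechst high-intensity objects or normal cells, normal cells into healthy, pyknosed or fragmented nuclei, and pyknosed cells into mitotic or apoptotic.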

[1] = 12 h, 1 µM, compound concentration 1 uM, replicate 1
[2] = 12 h, 1 µM, compound concentration 1 uM, replicate 2
[3] = 12 h, 10 µM, compound concentration 10 uM, replicate 1
[4] = 12 h, 10 µM, compound concentration 10 uM, replicate 2
[5] = 24 h, 1 µM, compound concentration 1 uM, replicate 1
[6] = 24 h, 1 µM, compound concentration 1 uM, replicate 2
[7] = 24 h, 10 µM, compound concentration 10 uM, replicate 1
[8] = 24 h, 10 µM, compound concentration 10 uM, replicate 2
[9] = 48 h, 1 µM, compound concentration 1 uM, replicate 1
[10] = 48 h, 1 µM, compound concentration 1 uM, replicate 2
[11] = 48 h, 10 µM, compound concentration 10 uM, replicate 1
[12] = 48 h, 10 µM, compound concentration 10 uM, replicate 2

Compound: CC[C@H](C)C(=O)O[C@H]1C[C@@H](C)C=C2C=C[C@H](C)[C@H](CC[C@@H]3C[C@@H](O)CC(=O)O3)[C@H]21 [LOVASTATIN]
- Population Apoptotic (%) [1]: 48%
- Population Fragmented Nuclei (%) [1]: 22%
- Population Healthy Nuclei (%) [1]: 16%
- Population Hoechst High Intensity Objects (%) [1]: 14%
- Population Mitochondria Different-Phenotype (%) [1]: 68%
- Population Mitotic Cells (%) [1]: 51%
- Population Normal (%) [1]: 85%
- Population Pyknosed Nuclei (%) [1]: 60%
- Population Tubulin-Different-Phenotype (%) [1]: 28%
- Total Cell Count [1]: 174
- Population Apoptotic (%) [2]: 7%
- Population Fragmented Nuclei (%) [2]: 4%
- Population Healthy Nuclei (%) [2]: 44%
- Population Hoechst High Intensity Objects (%) [2]: 4%
- Population Membrane Permeable-Phenotype (%) [2]: 4%
- Population Mitochondria Different-Phenotype (%) [2]: 11%
- Population Mitotic Cells (%) [2]: 92%
- Population Normal (%) [2]: 95%
- Population Pyknosed Nuclei (%) [2]: 50%
- Population Tubulin-Different-Phenotype (%) [2]: 9%
- Total Cell Count [2]: 227
- Population Apoptotic (%) [3]: 47%
- Population Fragmented Nuclei (%) [3]: 8%
- Population Healthy Nuclei (%) [3]: 33%
- Population Hoechst High Intensity Objects (%) [3]: 14%
- Population Membrane Permeable-Phenotype (%) [3]: 1%
- Population Mitochondria Different-Phenotype (%) [3]: 89%
- Population Mitotic Cells (%) [3]: 52%
- Population Normal (%) [3]: 85%
- Population Pyknosed Nuclei (%) [3]: 57%
- Population Tubulin-Different-Phenotype (%) [3]: 39%
- Total Cell Count [3]: 341
- Population Apoptotic (%) [4]: 10%
- Population Fragmented Nuclei (%) [4]: 5%
- Population Healthy Nuclei (%) [4]: 45%
- Population Hoechst High Intensity Objects (%) [4]: 3%
- Population Membrane Permeable-Phenotype (%) [4]: 4%
- Population Mitochondria Different-Phenotype (%) [4]: 21%
- Population Mitotic Cells (%) [4]: 89%
- Population Normal (%) [4]: 96%
- Population Pyknosed Nuclei (%) [4]: 49%
- Population Tubulin-Different-Phenotype (%) [4]: 16%
- Total Cell Count [4]: 266
- Population Apoptotic (%) [5]: 50%
- Population Fragmented Nuclei (%) [5]: 30%
- Population Healthy Nuclei (%) [5]: 16%
- Population Hoechst High Intensity Objects (%) [5]: 19%
- Population Membrane Permeable-Phenotype (%) [5]: 4%
- Population Mitochondria Different-Phenotype (%) [5]: 52%
- Population Mitotic Cells (%) [5]: 50%
- Population Normal (%) [5]: 80%
- Population Pyknosed Nuclei (%) [5]: 52%
- Population Tubulin-Different-Phenotype (%) [5]: 32%
- Total Cell Count [5]: 192
- Population Apoptotic (%) [6]: 8%
- Population Fragmented Nuclei (%) [6]: 3%
- Population Healthy Nuclei (%) [6]: 65%
- Population Hoechst High Intensity Objects (%) [6]: 3%
- Population Membrane Permeable-Phenotype (%) [6]: 6%
- Population Mitochondria Different-Phenotype (%) [6]: 13%
- Population Mitotic Cells (%) [6]: 91%
- Population Normal (%) [6]: 96%
- Population Pyknosed Nuclei (%) [6]: 30%
- Population Tubulin-Different-Phenotype (%) [6]: 20%
- Total Cell Count [6]: 287
- Population Apoptotic (%) [7]: 38%
- Population Fragmented Nuclei (%) [7]: 12%
- Population Healthy Nuclei (%) [7]: 37%
- Population Hoechst High Intensity Objects (%) [7]: 17%
- Population Membrane Permeable-Phenotype (%) [7]: 1%
- Population Mitochondria Different-Phenotype (%) [7]: 73%
- Population Mitotic Cells (%) [7]: 61%
- Population Normal (%) [7]: 82%
- Population Pyknosed Nuclei (%) [7]: 50%
- Population Tubulin-Different-Phenotype (%) [7]: 37%
- Total Cell Count [7]: 349
- Population Apoptotic (%) [8]: 14%
- Population Fragmented Nuclei (%) [8]: 4%
- Population Healthy Nuclei (%) [8]: 57%
- Population Hoechst High Intensity Objects (%) [8]: 4%
- Population Membrane Permeable-Phenotype (%) [8]: 6%
- Population Mitochondria Different-Phenotype (%) [8]: 17%
- Population Mitotic Cells (%) [8]: 85%
- Population Normal (%) [8]: 95%
- Population Pyknosed Nuclei (%) [8]: 37%
- Population Tubulin-Different-Phenotype (%) [8]: 20%
- Total Cell Count [8]: 320
- Population Apoptotic (%) [9]: 49%
- Population Fragmented Nuclei (%) [9]: 29%
- Population Healthy Nuclei (%) [9]: 28%
- Population Hoechst High Intensity Objects (%) [9]: 15%
- Population Membrane Permeable-Phenotype (%) [9]: 2%
- Population Mitochondria Different-Phenotype (%) [9]: 42%
- Population Mitotic Cells (%) [9]: 50%
- Population Normal (%) [9]: 84%
- Population Pyknosed Nuclei (%) [9]: 41%
- Population Tubulin-Different-Phenotype (%) [9]: 40%
- Total Cell Count [9]: 205
- Population Apoptotic (%) [10]: 3%
- Population Fragmented Nuclei (%) [10]: 6%
- Population Healthy Nuclei (%) [10]: 81%
- Population Hoechst High Intensity Objects (%) [10]: 3%
- Population Membrane Permeable-Phenotype (%) [10]: 7%
- Population Mitochondria Different-Phenotype (%) [10]: 4%
- Population Mitotic Cells (%) [10]: 96%
- Population Normal (%) [10]: 96%
- Population Pyknosed Nuclei (%) [10]: 11%
- Population Tubulin-Different-Phenotype (%) [10]: 20%
- Total Cell Count [10]: 588
- Population Apoptotic (%) [11]: 42%
- Population Fragmented Nuclei (%) [11]: 17%
- Population Healthy Nuclei (%) [11]: 37%
- Population Hoechst High Intensity Objects (%) [11]: 19%
- Population Membrane Permeable-Phenotype (%) [11]: 2%
- Population Mitochondria Different-Phenotype (%) [11]: 46%
- Population Mitotic Cells (%) [11]: 57%
- Population Normal (%) [11]: 80%
- Population Pyknosed Nuclei (%) [11]: 45%
- Population Tubulin-Different-Phenotype (%) [11]: 39%
- Total Cell Count [11]: 384
- Population Apoptotic (%) [12]: 8%
- Population Fragmented Nuclei (%) [12]: 5%
- Population Healthy Nuclei (%) [12]: 72%
- Population Hoechst High Intensity Objects (%) [12]: 4%
- Population Membrane Permeable-Phenotype (%) [12]: 6%
- Population Mitochondria Different-Phenotype (%) [12]: 5%
- Population Mitotic Cells (%) [12]: 91%
- Population Normal (%) [12]: 95%
- Population Pyknosed Nuclei (%) [12]: 21%
- Population Tubulin-Different-Phenotype (%) [12]: 24%
- Total Cell Count [12]: 484
